ChEMBL document CHEMBL2412978, “Effect of ring-constrained phenylpropyloxyethylamines on sigma receptors” (Bioorg Med Chem, 2013)
Activity calls are given as the source filed them. No cut-off for these calls is given here.

Tests used:
Mus musculus [1] = assay: Anticonvulsant activity in ip dosed Swiss Webster mouse assessed as reversal of cocaine-induced loss of righting reflexes administered 15 mins before cocaine challenge measured after 30 mins; assay type: functional, organism-based
Procedure, shortened: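 Male Swiss Webster mice, n = 10 per group, given test compound ip (0–30 mg/kg range across doses including vehicle 0) 15 min before convulsive cocaine 70 mg/kg ip. Animals watched 30 min after cocaine for occurrence of convulsions; groups compared by Fisher's exact test.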

Rattus norvegicus = organism: Rattus norvegicus; assay: Selectivity ratio of Ki for sigma 2 receptor in rat brain homogenates to Ki for sigma 1 receptor in rat brain homogenates; assay type: tissue-based
[2] = Displacement of [3H]di-o-tolylguanidine from sigma 2 receptor in rat brain homogenates after 120 mins by liquid scintillation counting; assay type: tissue-based
Mu-type opioid receptor = Mu-type opioid receptor (Homo sapiens, UniProt P35372); assay: Displacement of [3H]DAMGO from human mu opioid receptor expressed in CHO cells after 120 mins by liquid scintillation counting; assay type: cell-based
Procedure, shortened: (§1)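 Membranes from CHO cells stably expressing human μ, δ or κ opioid receptor. Radioligands: μ 1.3 nM [3H]DAMGO, δ 1.2 nM [3H]DPDPE, κ 1.7 nM [3H]U69,593; nonspecific with 1 μM of the matching unlabelled ligand.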

[3] = target: Kappa-type opioid receptor (Homo sapiens, UniProt P41145); assay: Displacement of [3H]U69,593 from human kappa opioid receptor expressed in CHO cells after 120 mins by liquid scintillation counting; assay type: cell-based; procedure, shortened: as §1
Mus musculus [4] = assay: Anticonvulsant activity in Swiss Webster mouse assessed as reversal of cocaine-induced loss of righting reflexes at 30 mg/kg, ip administered 15 mins before cocaine challenge measured after 30 mins; assay type: functional, organism-based; design: dose 30 mg/kg
Procedure, shortened: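 Male Swiss Webster mice, n = 10/group, given test compound ip (0, 1, 10 or 30 mg/kg) 15 min before a convulsive dose of cocaine (70 mg/kg ip). Animals observed for convulsions for 30 min after cocaine injection. Groups compared by Fisher's exact test.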

Chain of Kappa-type opioid receptor (P41145 whole entry): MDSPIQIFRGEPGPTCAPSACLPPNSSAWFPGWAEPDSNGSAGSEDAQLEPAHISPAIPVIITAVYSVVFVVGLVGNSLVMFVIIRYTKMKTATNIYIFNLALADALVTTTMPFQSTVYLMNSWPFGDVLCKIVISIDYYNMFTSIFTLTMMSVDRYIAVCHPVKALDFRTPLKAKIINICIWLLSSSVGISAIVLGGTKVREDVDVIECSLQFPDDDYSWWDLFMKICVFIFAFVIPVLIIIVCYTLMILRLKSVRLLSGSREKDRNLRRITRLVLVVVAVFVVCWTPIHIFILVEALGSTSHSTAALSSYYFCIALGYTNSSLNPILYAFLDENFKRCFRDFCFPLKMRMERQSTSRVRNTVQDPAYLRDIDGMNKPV
Chain of Mu-type opioid receptor (P35372 whole entry): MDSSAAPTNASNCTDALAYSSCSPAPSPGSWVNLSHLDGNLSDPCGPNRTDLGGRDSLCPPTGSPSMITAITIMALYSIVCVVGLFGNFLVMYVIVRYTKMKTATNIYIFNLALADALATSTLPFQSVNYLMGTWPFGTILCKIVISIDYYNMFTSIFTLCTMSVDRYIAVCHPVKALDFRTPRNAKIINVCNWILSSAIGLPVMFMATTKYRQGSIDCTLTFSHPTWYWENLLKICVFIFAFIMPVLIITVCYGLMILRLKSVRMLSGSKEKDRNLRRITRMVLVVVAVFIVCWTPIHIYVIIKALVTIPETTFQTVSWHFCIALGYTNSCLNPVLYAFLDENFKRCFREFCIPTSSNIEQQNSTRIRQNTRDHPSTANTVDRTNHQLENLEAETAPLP

Row | Compound | Ratio Ki (Rattus norvegicus) | Ki [2] [nM] | Ki (Mu-type opioid receptor) [nM] | Ki [3] [nM] | Activity (Mus musculus [1]) | Activity (Mus musculus [4])
1 | CN(CCc1ccccc1)[C@H]1CCCC[C@@H]1OCCCc1ccccc1 (relative stereo) | 7 | 570 |  | 21000 |  | 
2 | CN(CCCc1ccccc1)[C@H]1CCCC[C@@H]1OCCCc1ccccc1 (racemic) |  | > 10000 |  |  |  | 
3 | c1ccc(CCN2CCCCC2)cc1 [1-PHENETHYLPIPERIDINE] | 5 | 140 |  |  |  | 
4 | CN(CCc1ccccc1)[C@H]1CCCC[C@@H]1O (relative stereo) | 2 | 220 |  |  |  | Active

Continued by falling Ki [2], values first:

Row | Ratio Ki (Rattus norvegicus) | Ki [2] [nM] | Ki (Mu-type opioid receptor) [nM] | Ki [3] [nM] | Compound | Activity (Mus musculus [1]) | Activity (Mus musculus [4])
5 | 65 | 3800 |  |  | CN(C)[C@H]1CCCC[C@@H]1OCCCc1ccccc1 (relative stereo) |  | 
6 | 240 | 1100 |  |  | CN(C)[C@H]1CCCC[C@@H]1OC/C=C/c1ccccc1 (relative stereo) |  | 
7 | 0.4 | 6.7 | > 10000 |  | CN(CCCc1ccccc1)[C@H]1CCCC[C@@H]1O (relative stereo) | Dose-dependent effect | 
